The source made the active and inactive calls. No cut-off for these calls is given here.
How the values were obtained:
Aspergillus niger = experiment: Antifungal activity against Aspergillus niger AIIMS isolate at 30 ug/ml by cup-plate agar diffusion method; format: functional; settings: for zone of inhibition at 30 µg/mL: read-out: DIZ
Outline: (§1)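 Cup-plate agar diffusion assay against the fungal strains, with amphotericin B as the reference standard.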

Escherichia coli [1] = experiment: Antibacterial activity against Escherichia coli ATCC 25922 at 200 ug/ml after 24 hrs; format: functional, organism-based
Outline: (§2)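 Organisms grown overnight at 37 °C in buffered glucose broth. A loopful (5 mm diameter) was added to buffered glucose broth containing the test compound and incubated at 37 °C for 24 h. Growth was scored against the untreated control as total inhibition, poor, medium or confluent growth.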

Escherichia coli [2] = experiment: Antibacterial activity against Escherichia coli ATCC 25922 at 100 ug/ml after 24 hrs; format: functional, organism-based; outline: as §2
Bacillus subtilis [3] = experiment: Antibacterial activity against Bacillus subtilis MTCC 121 at 500 ug/ml after 24 hrs; format: functional, organism-based; outline: as §2
Bacillus subtilis [4] = experiment: Antibacterial activity against Bacillus subtilis MTCC 121 at 10 ug/ml after 24 hrs; format: functional, organism-based; outline: as §2
Bacillus subtilis [5] = experiment: Antibacterial activity against Bacillus subtilis MTCC 121 at 200 ug/ml after 24 hrs; format: functional, organism-based; outline: as §2
Escherichia coli [6] = experiment: Antibacterial activity against Escherichia coli ATCC 25922 at 1 ug/ml after 24 hrs; format: functional, organism-based; outline: as §2
Escherichia coli [7] = experiment: Antibacterial activity against Escherichia coli ATCC 25922 at 10 ug/ml after 24 hrs; format: functional, organism-based; outline: as §2
Bacillus subtilis [8] = experiment: Antibacterial activity against Bacillus subtilis MTCC 121 at 100 ug/ml after 24 hrs; format: functional, organism-based; outline: as §2
Escherichia coli [9] = experiment: Antibacterial activity against Escherichia coli ATCC 25922 at 500 ug/ml after 24 hrs; format: functional, organism-based; outline: as §2
Escherichia coli [10] = experiment: Antibacterial activity against Escherichia coli ATCC 25922 after 24 hrs; format: functional
Bacillus subtilis [11] = experiment: Antibacterial activity against Bacillus subtilis MTCC 121 at 1 ug/ml after 24 hrs; format: functional, organism-based; outline: as §2
Bacillus subtilis [12] = experiment: Antibacterial activity against Bacillus subtilis MTCC 121 after 24 hrs; format: functional
Aspergillus flavus = experiment: Antifungal activity against Aspergillus flavus AIIMS isolate at 30 ug/ml by cup-plate agar diffusion method; format: functional; settings: for zone of inhibition at 30 µg/mL: read-out: DIZ; outline: as §1
Candida albicans = experiment: Antifungal activity against Candida albicans MTCC 1637 at 30 ug/ml by cup-plate agar diffusion method; format: functional; settings: for zone of inhibition at 30 µg/mL: read-out: DIZ; outline: as §1

Cc1nc2ccccc2n1Cc1nnc(/N=C/c2ccc(Cl)cc2)s1
zone of inhibition at 30 µg/mL (Aspergillus niger): 10 mm | inhibition (Escherichia coli [1]): inactive | inhibition (Escherichia coli [2]): inactive | Activity (Bacillus subtilis [3]): inactive | inhibition (Bacillus subtilis [4]): inactive | inhibition (Bacillus subtilis [5]): inactive | inhibition (Escherichia coli [6]): inactive | inhibition (Escherichia coli [7]): inactive | inhibition (Bacillus subtilis [8]): inactive | inhibition (Escherichia coli [9]): inactive | MIC (Escherichia coli [10]): inactive | inhibition (Bacillus subtilis [11]): inactive | MIC (Bacillus subtilis [12]): inactive | zone of inhibition at 30 µg/mL (Aspergillus flavus): < 10 mm | zone of inhibition at 30 µg/mL (Candida albicans): 10 mm

Cc1nc2ccccc2n1Cc1nnc(/N=C/c2cccc(O)c2)s1
zone of inhibition at 30 µg/mL (Aspergillus niger): 10 mm | inhibition (Escherichia coli [1]): inactive | inhibition (Escherichia coli [2]): inactive | Activity (Bacillus subtilis [3]): inactive | inhibition (Bacillus subtilis [4]): inactive | inhibition (Bacillus subtilis [5]): inactive | inhibition (Escherichia coli [6]): inactive | inhibition (Escherichia coli [7]): inactive | inhibition (Bacillus subtilis [8]): inactive | inhibition (Escherichia coli [9]): inactive | MIC (Escherichia coli [10]): inactive | inhibition (Bacillus subtilis [11]): inactive | MIC (Bacillus subtilis [12]): inactive | zone of inhibition at 30 µg/mL (Aspergillus flavus): 10 mm | zone of inhibition at 30 µg/mL (Candida albicans): 22 mm

Cc1nc2ccccc2n1Cc1nnc(N2C(=O)C(Cl)C2c2ccc(Cl)cc2)s1 (stereo not given)
diameter of the inhibition zone (DIZ) (Aspergillus niger): inactive | inhibition (Escherichia coli [1]): inactive | inhibition (Escherichia coli [2]): inactive | Activity (Bacillus subtilis [3]): inactive | inhibition (Bacillus subtilis [4]): inactive | inhibition (Bacillus subtilis [5]): inactive | inhibition (Escherichia coli [6]): inactive | inhibition (Escherichia coli [7]): inactive | inhibition (Bacillus subtilis [8]): inactive | inhibition (Escherichia coli [9]): inactive | MIC (Escherichia coli [10]): inactive | inhibition (Bacillus subtilis [11]): inactive | MIC (Bacillus subtilis [12]): inactive | diameter of the inhibition zone (DIZ) (Aspergillus flavus): inactive | diameter of the inhibition zone (DIZ) (Candida albicans): inactive

Cc1cccc(C2C(Cl)C(=O)N2c2nnc(Cn3c(C)nc4ccccc43)s2)c1 (stereo not given)
diameter of the inhibition zone (DIZ) (Aspergillus niger): inactive | inhibition (Escherichia coli [1]): inactive | inhibition (Escherichia coli [2]): inactive | Activity (Bacillus subtilis [3]): inactive | inhibition (Bacillus subtilis [4]): inactive | inhibition (Bacillus subtilis [5]): inactive | inhibition (Escherichia coli [6]): inactive | inhibition (Escherichia coli [7]): inactive | inhibition (Bacillus subtilis [8]): inactive | inhibition (Escherichia coli [9]): inactive | MIC (Escherichia coli [10]): inactive | inhibition (Bacillus subtilis [11]): inactive | MIC (Bacillus subtilis [12]): inactive | diameter of the inhibition zone (DIZ) (Aspergillus flavus): inactive | diameter of the inhibition zone (DIZ) (Candida albicans): inactive

COc1ccccc1/C=N/c1nnc(Cn2c(C)nc3ccccc32)s1
zone of inhibition at 30 µg/mL (Aspergillus niger): 16 mm | inhibition (Escherichia coli [1]): inactive | inhibition (Escherichia coli [2]): inactive | Activity (Bacillus subtilis [3]): inactive | inhibition (Bacillus subtilis [4]): inactive | inhibition (Bacillus subtilis [5]): inactive | inhibition (Escherichia coli [6]): inactive | inhibition (Escherichia coli [7]): inactive | inhibition (Bacillus subtilis [8]): inactive | inhibition (Escherichia coli [9]): inactive | MIC (Escherichia coli [10]): inactive | inhibition (Bacillus subtilis [11]): inactive | MIC (Bacillus subtilis [12]): inactive | zone of inhibition at 30 µg/mL (Aspergillus flavus): 16 mm | zone of inhibition at 30 µg/mL (Candida albicans): 10 mm

Cc1cccc(/C=N/c2nnc(Cn3c(C)nc4ccccc43)s2)c1
diameter of the inhibition zone (DIZ) (Aspergillus niger): inactive | inhibition (Escherichia coli [1]): inactive | inhibition (Escherichia coli [2]): inactive | Activity (Bacillus subtilis [3]): inactive | inhibition (Bacillus subtilis [4]): inactive | Activity (Bacillus subtilis [5]): inactive | inhibition (Escherichia coli [6]): inactive | inhibition (Escherichia coli [7]): inactive | inhibition (Bacillus subtilis [8]): inactive | inhibition (Escherichia coli [9]): inactive | MIC (Escherichia coli [10]): inactive | inhibition (Bacillus subtilis [11]): inactive | Activity (Bacillus subtilis [12]): inactive | diameter of the inhibition zone (DIZ) (Aspergillus flavus): inactive | diameter of the inhibition zone (DIZ) (Candida albicans): inactive

— ChEMBL document CHEMBL1158335, “Synthesis and evaluation of some new benzimidazole derivatives as potential antimicrobial agents” (2009)
